Published values of several laboratories.
Lines come from different studies, so protocols differ.
Effect on: cell growth or viability

CONC(=O)c1cccc2c1cc(C)n2-c1nc2c(c(NCc3ccccc3)n1)CCCN2 — IC50 (MOLM16; 72 h): 0.4 µM
COc1cccc2c1C(=O)c1c(O)c3c(c(O)c1C2=O)C[C@@](O)(C(=O)CO)C[C@@H]3O[C@H]1C[C@H](N)[C@H](O)[C@H](C)O1 — IC50 (human Skin fibroblast; MTT; 24 h): > 100 µM
C[C@H](Nc1ccc2c(c1)OCCn1cc(N3C(=O)OC[C@H]3C(F)F)nc1-2)C(N)=O — EC50 (NCI-H1563; ATP luminescence; 5 days): 0.149 µM
NC(=O)C1CN(C(=O)CCl)c2ccccc2O1 (stereo not shown) — IC50 (BT-474; fluorescence; 5 days): 17.5 µM
Cc1cc2c(C(=O)O)cccc2n1-c1nc2c(c(NCc3ccccc3)n1)CCCN2 — IC50 (MOLM16; 72 h): 0.7 µM
COC(=O)c1cc(C(C)=NNc2nc(-c3ccc(C)cc3)cs2)ccc1O — IC50 (human Skin fibroblast; MTT; 96 h): 10.2 µM
Cc1nc(NC(=O)N2CCC[C@H]2C(N)=O)sc1-c1ccnc(C(C)(C)C(F)(F)F)c1 — EC50 (NCI-H1563; ATP luminescence; 5 days): 7.42 µM
COc1cc([C@@H]2c3cc4c(cc3[C@@H](O[C@@H]3O[C@@H]5CO[C@@H](C)O[C@H]5[C@H](O)[C@H]3O)[C@H]3COC(=O)[C@H]23)OCO4)cc(OC)c1O — IC50 (SK-HEP1; SRB; 72 h): 2.7 µM
CCc1oc2cc(S(=O)(=O)Nc3ccc(S(=O)(=O)Nc4nccs4)cc3)ccc2c1C(=O)c1cc(Br)c(O)c(Br)c1 — IC50 (human Skin fibroblast; MTT; 96 h): 146 µM
CO[C@H]1[C@H](O[C@H]([C@H]2O[C@@H](n3ccc(=O)[nH]c3=O)[C@H](O)[C@@H]2O)[C@H](NCCCNC(=O)[C@@H](NC(=O)[C@@H](NC(=O)N[C@H](C(=O)O)C(C)C)[C@@H]2CCN=C(N)N2)[C@@H](O)C(C)C)C(=O)O)O[C@H](CN)[C@H]1O — IC50 (BT-474; WST-1): > 35 µM
C[C@H]1[C@H](C)CC[C@]2(C(=O)O)CC[C@]3(C)C(=CC[C@@H]4[C@@]5(C)CC[C@H](O)C(C)(C)[C@@H]5CC[C@]43C)[C@H]12 — IC50 (human Skin fibroblast; MTT; 24 h): 32.3 µM
CO[C@H]1[C@H](O[C@H]([C@H]2O[C@@H](n3ccc(=O)[nH]c3=O)[C@H](O)[C@@H]2O)[C@H](NCCCNC(=O)[C@@H](NC(=O)[C@@H](NC(=O)N[C@H](C(=O)O)C(C)C)[C@@H]2CCN=C(N)N2)[C@@H](OC(=O)CCCCCCCCCCCCN(O)C(=N)N)C(C)C)C(=O)O)O[C@H](CN)[C@H]1O — IC50 (BT-474; WST-1): 0.85 µM
CC(C)(C)c1cnc(CSc2cnc(NC(=O)C3CCN(C(=O)CCCCCCCN4Cc5cc6c(cc5C4)C(=O)N(C4CCC(=O)NC4=O)C6=O)CC3)s2)o1 (stereo not shown) — IC50 (MES-SA; MTT): 0.0853 µM
